# Assay results gathered from unrelated publications.
# Each line is one published result; the experiments were not run side by side.
SMILES,host,sample,route,dose,setting,clearance
CCc1cc(OC)c2nccc(N3CCc4c(cc(Cn5ccnc5)cc4-c4cn(C)nc4C(F)(F)F)C3=O)c2c1,male CD-1 mouse,plasma,intravenous,3 mg/kg,,16 mL/min/kg
C=C(C[C@H](N)C(=O)O)C(=O)NCc1ccc(F)cc1,male CD-1 mouse,plasma,intravenous,2.5 mg/kg,,29.4 mL/min/kg
CC[C@H](C)[C@@H]1NC(=O)[C@@](C)(NC(=O)[C@H](CCCNC(=N)N)NC(=O)[C@H](CC(C)C)NC(=O)[C@@H](NC(=O)[C@H](CCC(N)=O)NC(=O)[C@H](CC(C)C)NC(C)=O)[C@@H](C)O)CCCC=CCCC[C@@](C)(C(=O)N[C@@H](CC(C)C)C(=O)N[C@@H](Cc2ccc3ccccc3c2)C(N)=O)NC(=O)[C@H](CCCNC(=N)N)NC(=O)[C@H](CCC(N)=O)NC1=O,male BALB/c mouse,plasma,intravenous,15 mg/kg,,0.96 mL/min/kg
CC(C)N1Cc2cc(C(F)(F)F)ncc2C2=CN=C(NCc3c(F)ccc4c3CCO4)N3C=NC(C1=O)C23 (stereo not shown),male CD-1 mouse,plasma,intravenous,2 mg/kg,,1.71 mL/min/kg
CC(C)(C)c1ccc(O)c(CN(Cc2cc(C(C)(C)C)ccc2O)C2CCC(NC(N)=O)CC2)c1 (stereo not shown),male C57BL/6 mouse,plasma,intraperitoneal,10 mg/kg,single dose,17 mL/min/kg
COc1cc(OC)c2nccc(N3CCc4c(cc(Cn5ccnc5)cc4-c4cn(C)nc4C(F)(F)F)C3=O)c2c1,male CD-1 mouse,plasma,intravenous,3 mg/kg,,63 mL/min/kg
Nc1ncc(-c2ccncc2)nc1Nc1ccc2[nH]ccc2c1,male C57BL/6 mouse,plasma,intravenous,5 mg/kg,,112 mL/min/kg
NCC1CCN(c2nc(-c3ccncc3)nc3sc4c(c23)CCCC4)CC1,female CD-1 mouse,plasma,intravenous,10 mg/kg,,38 mL/min/kg
CNCCN(C)c1cc(C#N)cc(CCc2cc(C)cc(N)n2)c1,male BALB/c mouse,brain,intravenous,2 mg/kg,,21 mL/min/kg
NC(=S)NN=Cc1ncccc1N,female C57BL/6 mouse,plasma,intravenous,20 mg/kg,,13.8 mL/min/kg
O=C(Nc1ccc(Cl)c(Cl)c1)c1ccc(N2CCNCC2)c([N+](=O)[O-])c1,male mouse,plasma,oral,10 mg/kg,,53.5 mL/min/kg
COc1nc(-c2cc(C)c(N[C@@H](C)c3ccc(F)cc3)nn2)ccc1-n1cnc(C)c1,male CD-1 mouse,plasma,intravenous,1 mg/kg,single dose,3.9 mL/min/kg
CNC(=O)c1cc(OC)cc2c(N3CCc4c(cc(Cn5ccnc5)cc4-c4cn(C)nc4C(F)(F)F)C3=O)ccnc12,male CD-1 mouse,plasma,intravenous,3 mg/kg,,15 mL/min/kg
Cc1noc(C)c1-c1ccc2nc(-c3cnn(CC(C)(C)O)c3)nc(N3CCNC[C@@H]3c3ccccc3)c2c1,CD-1 mouse,plasma,intravenous,2 mg/kg,,272 mL/min/kg
Cc1c(Br)cc(NC(=O)CS(=O)(=O)O)cc1Br,CD-1 mouse,blood,intravenous,2 mg/kg,,21.8 mL/min/kg
CC(C)(Oc1cccc(N2CCC[C@@H](C(=O)N(Cc3ccc(-c4cn[nH]c4)cc3)C3CC3)C2)c1)C(=O)N1CCNCC1.Cl,male C57BL/6 mouse,plasma,intravenous,1 mg/kg,,44.2 mL/min/kg
OC[C@H]1O[C@@H](c2ccc(Cl)c(Cc3ccc(O[C@H]4CCOC4)cc3)c2)[C@H](O)[C@@H](O)[C@@H]1O,CD-1 mouse,plasma,intravenous,5 mg/kg,,51.6 mL/min/kg
O=C(CS(=O)(=O)O)Nc1ccc(N2CCOCC2)c(Br)c1,CD-1 mouse,blood,intravenous,2 mg/kg,,62 mL/min/kg
CCO[C@H]1CCN(Cc2c(OC)cc(C)c3[nH]ccc23)[C@H](c2ccc(C(=O)O)cc2)C1,C57BL/6 mouse,plasma,intravenous,1 mg/kg,,16 mL/min/kg
